Source: ChEMBL document CHEMBL1154958, “Novel molecular hybrids of cinnamic acids and guanylhydrazones as potential antitubercular agents” (Bioorg Med Chem Lett, 2010)
≈ marks a conversion by molar mass, not a printed value.

Columns and labels:
[1] = test system: Mycobacterium tuberculosis; test: Antituberculosis activity against Mycobacterium tuberculosis H37Rv after 7 days by resazurin microtiter assay; format: functional; conditions: 168 h
In short: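 H37Rv suspension seeded at 10⁵ cells/well in Middlebrook 7H9 broth. Compounds were serially diluted on the plate, and controls got matching DMSO. Plates were incubated at 37 °C for 7 days, then fresh 0.02% resazurin was added and plates incubated a further 48 h. MIC was the lowest concentration giving complete inhibition, read visually by colour.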

[2] = Cytotoxicity against african green monkey Vero C1008 cells assessed as cell viability at 1000 ug/ml after 72 hrs by MTT assay; format: cell-based; conditions: chlorocebus sabaeus, read-out: Activity
[3] = Cytotoxicity against african green monkey Vero C1008 cells assessed as cell viability at 31.25 ug/ml after 72 hrs by MTT assay; format: cell-based; conditions: chlorocebus sabaeus, read-out: Activity
[4] = Cytotoxicity against african green monkey Vero C1008 cells assessed as cell viability at 125 ug/ml after 72 hrs by MTT assay; format: cell-based; conditions: chlorocebus sabaeus, read-out: Activity
[5] = Cytotoxicity against african green monkey Vero C1008 cells after 72 hrs by MTT assay; format: cell-based; conditions: chlorocebus sabaeus
[6] = Cytotoxicity against african green monkey Vero C1008 cells assessed as cell viability at 62.5 ug/ml after 72 hrs by MTT assay; format: cell-based; conditions: chlorocebus sabaeus, read-out: Activity
[7] = Cytotoxicity against african green monkey Vero C1008 cells assessed as cell viability at 2000 ug/ml after 72 hrs by MTT assay; format: cell-based; conditions: chlorocebus sabaeus, read-out: Activity

SMILES	MIC [1] [µM]	viability at 72 h, 1000 ug/ml [2] [%]	viability at 72 h, 31.25 ug/ml [3] [%]	viability at 72 h, 125 ug/ml [4] [%]	CC50 at 72 h [5] [mM]	viability at 72 h, 62.5 ug/ml [6] [%]	viability at 72 h, 2000 ug/ml [7] [%]
N=C(N)N/N=C/c1ccc(O)cc1	1120 (≈ 200 µg/mL)	–	–	–	–	–	–
O=C(O)/C=C/c1ccccc1 [CINNAMIC ACID]	675 (≈ 100 µg/mL)	–	–	–	–	–	–
NNC(=O)c1ccncc1 [ISONIAZID]	1.8 (≈ 0.247 µg/mL)	31.7	99.3	95.5	5.83	98.5	23.1
O=C(/C=C/c1ccccc1)Oc1ccccc1 [PHENYL CINNAMATE]	502 (≈ 113 µg/mL)	–	–	–	–	–	–
